High-throughput results as filed in PubChem BioAssay.
Only some compounds are listed: those with a hit (about 1.9% of all), similar ones and a draw of the others.
LEDGF integ inh: blocks HIV-1 LEDGF/p75-dependent DNA integration; TR-FRET IN-LEDGF/p75 DNA integration, Eu/Cy5; inhibition, % at 3.7 µM; actives 0.64% (n = 370,000); AID 743269;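 active = inhibition above the screen-wide mean plus 3 SD, cut at about 13% in these data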;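 note: signal is the Cy5 over europium emission ratio at 671 and 618 nm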
DDE Tn7 FP inh: DD(E)-Tn7 binding inhibition, primary FP screen; P02675; FP displacement of FITC-Tn7 peptide from fibrin DD(E); 0% = median of compound wells per plate; inhibition, % at 8.3 µM; actives 0.13% (n = 370,000);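 active = inhibition above the mean of compounds falling within the control limits plus 3 SD of them, cut at about 14% in these data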
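Assay system: Human fibrin DD(E) protein | Medium: Tris buffer with calcium and detergent, pH 7.8 | Reagent: 0.1 µM fluorescent Tn7 | Compound dosing: Single point at 8.3 µM | Times: 10 min preincubation, 3 h with tracer, room temperature | Detection: Fluorescence polarization of the labelled Tn7 tracer | Controls: Aha-Tn7 high control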
DDE Tn6 FP inh: DD(E)-Tn6 binding inhibition, primary FP screen. P02675. Fibrin DD(E) TRITC-Tn6 fluorescence polarization displacement. inhibition, % at 8.3 µM. actives 0.21% (n = 370,000). AID 720509;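 active = inhibition above a per-campaign cutoff: mean of compounds within control limits plus 3 SD, cut at about 15% in these data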
UHRF1 binding: blocks human UHRF1 binding to methylated DNA. AID 687016. UHRF1 binding to methylated oligo, TR-FRET. actives 0.75% (n = 370,000). Q96T88. inhibition, % at 4.4 µM; in the data active = inhibition above about 21%;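 note: UHRF1 SRA domain binding a hemimethylated CpG hairpin DNA probe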
Target sequence (Q96T88 whole entry, looked up, the tested form may be a part): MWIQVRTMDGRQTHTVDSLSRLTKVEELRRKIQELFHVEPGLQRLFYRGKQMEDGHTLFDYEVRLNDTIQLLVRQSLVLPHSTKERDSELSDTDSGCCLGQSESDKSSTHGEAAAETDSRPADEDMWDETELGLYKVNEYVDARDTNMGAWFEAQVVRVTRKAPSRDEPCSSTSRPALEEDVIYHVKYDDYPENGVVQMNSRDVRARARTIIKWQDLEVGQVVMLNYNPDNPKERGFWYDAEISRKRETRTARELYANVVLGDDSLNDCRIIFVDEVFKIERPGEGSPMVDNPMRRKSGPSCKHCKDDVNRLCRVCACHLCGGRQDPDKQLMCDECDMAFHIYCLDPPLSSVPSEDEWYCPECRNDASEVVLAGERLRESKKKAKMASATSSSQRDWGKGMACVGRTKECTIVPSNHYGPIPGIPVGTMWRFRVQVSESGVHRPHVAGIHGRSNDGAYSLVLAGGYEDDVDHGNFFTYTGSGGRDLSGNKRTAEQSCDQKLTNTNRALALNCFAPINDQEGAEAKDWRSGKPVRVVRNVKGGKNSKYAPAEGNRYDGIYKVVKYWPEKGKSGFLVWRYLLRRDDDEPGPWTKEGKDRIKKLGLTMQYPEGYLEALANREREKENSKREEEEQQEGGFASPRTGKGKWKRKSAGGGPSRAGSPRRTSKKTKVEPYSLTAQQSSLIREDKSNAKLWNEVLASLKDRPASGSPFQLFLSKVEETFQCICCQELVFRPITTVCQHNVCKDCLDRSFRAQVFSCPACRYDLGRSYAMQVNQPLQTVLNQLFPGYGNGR
TDP2 absorb: TDP2 (human) inhibition, absorbance primary screen; inhibition, % at 12.8 µM; AID 720702; recombinant TDP2, T5PNP hydrolysis, p-nitrophenol absorbance 415 nm; actives 0.34% (n = 370,000); O95551;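 active = inhibition above the mean of all tested compounds plus 3 SD, set per campaign, cut at about 25% in these data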
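System – recombinant human TDP2 · Quantity – TDP2 enzyme at 120 nM final · Doses – single concentration, 12.8 µM nominal, with 1% DMSO · Incubation – 2 h at 37 °C · Measured by – epi absorbance of p-nitrophenol freed from T5PNP by hydrolysis · Read-out – % inhibition relative to enzyme-containing and enzyme-free wells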
MBD2 inh: MBD2-methylated oligo binding inhibition | TR-FRET, MBD2 binding to methylated oligonucleotide | inhibition, % at 4.4 µM | actives 0.31% (n = 370,000); in the data active = inhibition above about 13%
Of the large screens only hits and unclear results are named; the others gave an inactive call; ! = not active in a repeat.

COC(=O)c1ccc(Cn2cnc3cnccc32)cc1	UHRF1 binding 25
CC(C)[C@H](NC(=O)OCc1ccccc1)C(=O)OCC(=O)NC1(C#N)CCCC1	DDE Tn7 FP inh 15
CCOC(=O)N1CCN(C2=C(NS(=O)(=O)c3ccc(Br)cc3)C(=O)c3ccccc3C2=O)CC1	none
COC(=O)C1CCCN(C(=O)C2CCN(S(=O)(=O)c3cccc4cccnc34)CC2)C1 (centres undefined)	none
FC(F)(F)c1ccc(CSc2nccn2-c2ccccc2)cc1	UHRF1 binding 79.6
CC(C)[C@@H]1NC(=O)[C@H]2C[C@@]3(C)c4ccccc4N[C@H]3N2C1=O	none
Cc1c(COC(=O)NC(C)C)c(COC(=O)NC(C)C)c2n1CS(=O)(=O)C2	UHRF1 binding 26.4
O=C(CN1C(=O)CC(c2ccccc2)S(=O)(=O)c2ccccc21)N1CCCCC1 (centres undefined)	UHRF1 binding 24
COCCOC(=O)C1=C(C)NC(C)=C(C(=O)OCCOC)C1/C=C/c1ccccc1OC	none
C#CCOCCOCCOCCNc1nc(N2CCOCC2)nc(N2CCN(C(=O)CCCCCCCCCCNC(=O)[C@@H]([C@H](C)CC)n3cc(CCCCCN)nn3)CC2)n1	UHRF1 binding 22
O=C1/C(=C/c2cccnc2)CC/C1=C\c1cccnc1	UHRF1 binding 40
CCC(CO)Oc1cc(NCc2ccccc2)c2ncn(C(C)C)c2c1 (centres undefined)	none
O=C(CCN1C(=O)/C(=C\c2ccco2)SC1=S)Nc1ccc(C(=O)O)c(O)c1	LEDGF integ inh 69.9, UHRF1 binding 62.2
COC(=O)c1cc2c(c3c4ccccc4n(S(=O)(=O)c4ccc(OC)cc4)c13)C(=O)N(C)C2	none
CCN1CCN(c2ccc(S(=O)(=O)N3CCCCC3)cc2NC(=O)CC(C)c2ccccc2)CC1 (centres undefined)	UHRF1 binding 51.6
Cc1ccc2cc(CN(C)S(C)(=O)=O)c(=O)[nH]c2c1	UHRF1 binding 35.2
CCOC(=O)[C@@]12CCC3=C1N(CCC3)C(=O)[C@H](CC(=O)NCc1cccc3ccccc13)C2	none
Cc1onc(-c2c(Cl)cccc2Cl)c1C(=O)c1ccc(F)cc1	none
O=C1C(SCCO)=C(SCCO)C(=O)c2ccccc21	LEDGF integ inh 29.4, TDP2 absorb 77.6
COc1ccc(CNc2ccc([N+](=O)[O-])cc2C)cc1	none
COc1ccc(-c2nc3c4ccccc4ccn3c2Cc2ccsc2)cc1OC	UHRF1 binding 21
COCCNC(=O)C(=O)Nc1cc2c3c(c1)C(C)C(=O)N3CCC2 (centres undefined)	none
COc1ccc(CCN(C(=O)C(F)(F)F)C(C(=O)NC2CCCCC2)c2ccc(C)s2)cc1OC (centres undefined)	UHRF1 binding 28.6
O=C(/C=C/c1ccccc1)Oc1ccc(C(=S)N2CCOCC2)cc1	UHRF1 binding 28
O=C(Nc1ccc2c(c1)C(=O)NC2=O)c1cccc(C(F)(F)F)c1	UHRF1 binding 21
COc1ccccc1NC(=S)NC(=O)c1c(-c2ccccc2Cl)noc1C	UHRF1 binding 24
Cc1ccc(NC(=O)c2sc3nc[nH]c(=O)c3c2C)c(C)c1	UHRF1 binding 23
CCOC(=O)c1nn(-c2ccccc2)c(=O)c2c(N)scc12	none
CC1=NN(c2ccc(C(=O)O)cc2)C(=O)CC1	none
O=C(CSc1ccc(Cl)cc1)N1CCN(c2ccc(Cl)cc2[N+](=O)[O-])CC1	UHRF1 binding 22
COC(=O)[C@]12C[C@H](CC(=O)NCCC(C)C)C(=O)N(Cc3ccccc3)C1=C[C@H](C(C)(C)C)O[C@@H]2C	none
CNC(=O)c1sc(-c2ccccc2)nc1C	UHRF1 binding 33.1
CCOc1ccc(Cl)cc1-c1cc(C(=O)NC2CCCCC2)[nH]n1	UHRF1 binding 79
COC(=O)c1ccc(NCN2C(=O)C3C4CCC(C4)C3C2=O)cc1 (centres undefined)	none
COc1ccc(CN2c3cc(S(=O)(=O)N4CCOCC4)ccc3N3CCCC32)cc1 (centres undefined)	none
COCCNc1nnc(Cc2ccc(OC)c(OC)c2)c(=O)[nH]1	none
N#Cc1ccc2nc(-c3ccc(CN4CCC(n5cc(-c6ccccc6)[nH]c5=O)CC4)cc3)c(-c3ccccc3)nc2c1	none
CC(C)(C)C(=O)c1c(N)[nH]c(C(=O)c2ccccc2)c1-c1ccccc1	none
Clc1ccccc1-c1nn2c(-c3cc(-c4ccccc4)n[nH]3)nnc2s1	none
O=C(NN=C1CCN(Cc2ccccc2)CC1)C(O)c1ccccc1 (centres undefined)	UHRF1 binding 49
Cc1ccc2c(c1)C1CS(=O)(=O)N(CCc3ccccc3)CN1C2 (centres undefined)	none
Cc1ccc(F)cc1NC(=O)COC(=O)c1ccc2ncsc2c1	none
CCOc1ccc(OCC)c(S(=O)(=O)N2CCCCC2)c1	none
CCN1C(=O)CC(N2CCOCC2)C1=O (centres undefined)	none
CCO/C=C/C(=O)N(C)CCC#N	UHRF1 binding 100.1
Cc1c(N=C2SC(CC(=O)Nc3ccccc3)C(=O)N2CCN2CCOCC2)c(=O)n(-c2ccccc2)n1C (centres undefined)	UHRF1 binding 28
N#CCCN(CCC#N)C(=O)C1c2ccccc2Oc2ccccc21	DDE Tn6 FP inh 59
CN(CCC#N)C(=O)COC(=O)/C=C/c1cccs1	none
CC(=O)N1CCN(c2ccc(N3CCN(C(C)=O)[C@H](C)C3)c(C)c2)[C@H](C)C1	none
Cc1cc2c(cc1C)C(=O)CCC2	UHRF1 binding 23.9
COC(=O)[C@]12C[C@H](CC(=O)N3CCCC3)C(=O)N(Cc3ccco3)C1=C[C@H](COCc1ccccc1)O[C@@H]2C	none
CN(C(=O)CCc1nnc(CCCCc2ccccc2)o1)C1CC(C)(C)NC(C)(C)C1	UHRF1 binding 46
NS(=O)(=O)c1ccc(NC(=O)COc2ccc(C(=O)c3ccc(F)cc3)cc2)cc1	DDE Tn6 FP inh 24
COC(=O)[C@@]12CCCCC=C1N(CCc1ccc(Cl)cc1)C(=O)[C@H]2CC(=O)NCC1CCCCC1	none
CCOc1ccc(NC(=O)C(C)Sc2nnc(C)n2C)cc1 (centres undefined)	none
C/C=C(\C)C(=O)OC1CC(C)(C)C[C@H]2C3=CC[C@@H]4[C@@]5(C)CCC(O[C@@H]6O[C@@H](C(=O)O)[C@@H](O)C(O[C@@H]7OC[C@H](O)[C@@H](O)[C@@H]7O[C@@H]7OC(CO)C(O)[C@@H](O)[C@@H]7O)C6O[C@@H]6OC(CO)C(O)C(O)C6O)[C@@](C)(CO)[C@@H]5CC[C@]4(C)[C@]3(C)CC(O)[C@@]12CO (some centres undefined)	LEDGF integ inh 26
COc1ccccc1CNc1ccc([N+](=O)[O-])cc1C	UHRF1 binding 47.5
COC(=O)[C@]12C[C@H](CC(=O)NCC34CC5CC(CC(C5)C3)C4)C(=O)N(Cc3cccc4ccccc34)C1=C[C@H](COCc1ccccc1)O[C@@H]2C	none
NCc1ccc(OCCCN2CCC(C(O)(C3=CCCC3)c3ccccc3)CC2)cc1 (centres undefined)	none
O=C(NNc1ccccc1Br)C(=O)n1ccc2ccccc21	UHRF1 binding 66
